Measured values reported in ChEMBL document CHEMBL1275252, “First survey of metallo-beta-lactamases in clinical isolates of Pseudomonas aeruginosa in a German university hospital” (2010).

Legend:
Type in all cases: functional
[1] = system: Pseudomonas aeruginosa; test: Antimicrobial activity against metallo-beta-lactamase-negative Pseudomonas aeruginosa isolate PA360
How it was run: (§1)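 MBL-negative clinical P. aeruginosa isolates with reduced imipenem susceptibility, collected at the study hospital, some from cystic fibrosis patients. Species identity was confirmed by automated Gram-negative identification card. MIC was read in μg/ml.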

[2] = system: Pseudomonas aeruginosa; test: Antimicrobial activity against metallo-beta-lactamase-negative Pseudomonas aeruginosa isolate PA370; how it was run: as §1
[3] = system: Pseudomonas aeruginosa; test: Antimicrobial activity against metallo-beta-lactamase-negative Pseudomonas aeruginosa isolate PA364; how it was run: as §1
[4] = system: Pseudomonas aeruginosa; test: Antimicrobial activity against Pseudomonas aeruginosa PA430 expressing VIM-4 beta-lactamase
How it was run: (§2)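 Well-characterized MBL-producing control strains from earlier studies: nine P. aeruginosa and one A. baumannii. MIC was read in μg/ml and used to set screening breakpoints for MBL producers.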

[5] = system: Pseudomonas aeruginosa; test: Antimicrobial activity against Pseudomonas aeruginosa PA431 expressing IMP-1 beta-lactamase; how it was run: as §2
[6] = system: Acinetobacter baumannii; test: Antimicrobial activity against Acinetobacter baumannii AB551 expressing SIM-1 beta-lactamase; how it was run: as §2
[7] = system: Pseudomonas aeruginosa; test: Antimicrobial activity against metallo-beta-lactamase-negative Pseudomonas aeruginosa isolate PA395; how it was run: as §1
[8] = system: Pseudomonas aeruginosa; test: Antimicrobial activity against metallo-beta-lactamase-negative Pseudomonas aeruginosa isolate PA479
[9] = system: Pseudomonas aeruginosa; test: Antimicrobial activity against Pseudomonas aeruginosa isolate PA469 expressing VIM-2 beta-lactamase
[10] = system: Pseudomonas aeruginosa; test: Antimicrobial activity against Pseudomonas aeruginosa PA553 expressing SPM-1 beta-lactamase; how it was run: as §2
[11] = system: Pseudomonas aeruginosa; test: Antimicrobial activity against metallo-beta-lactamase-negative Pseudomonas aeruginosa isolate PA352; how it was run: as §1
[12] = system: Pseudomonas aeruginosa; test: Antimicrobial activity against Pseudomonas aeruginosa PA386 expressing IMP-13 beta-lactamase; how it was run: as §2
[13] = system: Pseudomonas aeruginosa; test: Antimicrobial activity against metallo-beta-lactamase-negative Pseudomonas aeruginosa isolate PA483
[14] = system: Pseudomonas aeruginosa; test: Antimicrobial activity against metallo-beta-lactamase-negative Pseudomonas aeruginosa isolate PA736 isolated from patient with cystic fibrosis; how it was run: as §1
[15] = system: Pseudomonas aeruginosa; test: Antimicrobial activity against metallo-beta-lactamase-negative Pseudomonas aeruginosa isolate PA342; how it was run: as §1
[16] = system: Pseudomonas aeruginosa; test: Antimicrobial activity against metallo-beta-lactamase-negative Pseudomonas aeruginosa isolate PA349; how it was run: as §1
[17] = system: Pseudomonas aeruginosa; test: Antimicrobial activity against Pseudomonas aeruginosa PA399 expressing VIM-2 beta-lactamase; how it was run: as §2
[18] = system: Pseudomonas aeruginosa; test: Antimicrobial activity against Pseudomonas aeruginosa isolate PA465 expressing VIM-2 beta-lactamase
[19] = system: Pseudomonas aeruginosa; test: Antimicrobial activity against metallo-beta-lactamase-negative Pseudomonas aeruginosa isolate PA460
[20] = system: Pseudomonas aeruginosa; test: Antimicrobial activity against Pseudomonas aeruginosa PA373 expressing VIM-2 beta-lactamase; how it was run: as §2
[21] = system: Pseudomonas aeruginosa; test: Antimicrobial activity against Pseudomonas aeruginosa isolate PA475 expressing VIM-2 beta-lactamase
[22] = system: Pseudomonas aeruginosa; test: Antimicrobial activity against metallo-beta-lactamase-negative Pseudomonas aeruginosa isolate PA380; how it was run: as §1
[23] = system: Pseudomonas aeruginosa; test: Antimicrobial activity against Pseudomonas aeruginosa isolate PA481 expressing VIM-2 beta-lactamase
[24] = system: Pseudomonas aeruginosa; test: Antimicrobial activity against Pseudomonas aeruginosa isolate PA399 expressing VIM-2 beta-lactamase
[25] = system: Pseudomonas aeruginosa; test: Antimicrobial activity against metallo-beta-lactamase-negative Pseudomonas aeruginosa isolate PA459; how it was run: as §1
[26] = system: Pseudomonas aeruginosa; test: Antimicrobial activity against Pseudomonas aeruginosa PA552 expressing IMP-1 beta-lactamase; how it was run: as §2
[27] = system: Pseudomonas aeruginosa; test: Antimicrobial activity against metallo-beta-lactamase-negative Pseudomonas aeruginosa isolate PA382; how it was run: as §1
[28] = system: Pseudomonas aeruginosa; test: Antimicrobial activity against metallo-beta-lactamase-negative Pseudomonas aeruginosa isolate PA362; how it was run: as §1
[29] = system: Pseudomonas aeruginosa; test: Antimicrobial activity against Pseudomonas aeruginosa isolate PA462 expressing VIM-2 beta-lactamase
[30] = system: Pseudomonas aeruginosa; test: Antimicrobial activity against Pseudomonas aeruginosa isolate PA510 expressing VIM-2 beta-lactamase
[31] = system: Pseudomonas aeruginosa; test: Antimicrobial activity against metallo-beta-lactamase-negative Pseudomonas aeruginosa isolate PA361; how it was run: as §1
[32] = system: Pseudomonas aeruginosa; test: Antimicrobial activity against Pseudomonas aeruginosa isolate PA500 expressing VIM-1 beta-lactamase
[33] = system: Pseudomonas aeruginosa; test: Antimicrobial activity against metallo-beta-lactamase-negative Pseudomonas aeruginosa isolate PA381; how it was run: as §1
[34] = system: Pseudomonas aeruginosa; test: Antimicrobial activity against metallo-beta-lactamase-negative Pseudomonas aeruginosa isolate PA346; how it was run: as §1
[35] = system: Pseudomonas aeruginosa; test: Antimicrobial activity against metallo-beta-lactamase-negative Pseudomonas aeruginosa isolate PA376
[36] = system: Pseudomonas aeruginosa; test: Antimicrobial activity against metallo-beta-lactamase-negative Pseudomonas aeruginosa isolate PA339; how it was run: as §1
[37] = system: Pseudomonas aeruginosa; test: Antimicrobial activity against metallo-beta-lactamase-negative Pseudomonas aeruginosa isolate PA341; how it was run: as §1
[38] = system: Pseudomonas aeruginosa; test: Antimicrobial activity against Pseudomonas aeruginosa isolate PA477 expressing VIM-2 beta-lactamase
[39] = system: Pseudomonas aeruginosa; test: Antimicrobial activity against metallo-beta-lactamase-negative Pseudomonas aeruginosa isolate PA368; how it was run: as §1
[40] = system: Pseudomonas aeruginosa; test: Antimicrobial activity against metallo-beta-lactamase-negative Pseudomonas aeruginosa isolate PA734 isolated from patient with cystic fibrosis; how it was run: as §1
[41] = system: Pseudomonas aeruginosa; test: Antimicrobial activity against Pseudomonas aeruginosa PA554 expressing GIM-1 beta-lactamase; how it was run: as §2
[42] = system: Pseudomonas aeruginosa; test: Antimicrobial activity against metallo-beta-lactamase-negative Pseudomonas aeruginosa isolate PA350; how it was run: as §1
[43] = system: Pseudomonas aeruginosa; test: Antimicrobial activity against metallo-beta-lactamase-negative Pseudomonas aeruginosa isolate PA356; how it was run: as §1
[44] = system: Pseudomonas aeruginosa; test: Antimicrobial activity against metallo-beta-lactamase-negative Pseudomonas aeruginosa isolate PA377; how it was run: as §1
[45] = system: Pseudomonas aeruginosa; test: Antimicrobial activity against metallo-beta-lactamase-negative Pseudomonas aeruginosa isolate PA340; how it was run: as §1
[46] = system: Pseudomonas aeruginosa; test: Antimicrobial activity against metallo-beta-lactamase-negative Pseudomonas aeruginosa isolate PA355; how it was run: as §1
[47] = system: Pseudomonas aeruginosa; test: Antimicrobial activity against metallo-beta-lactamase-negative Pseudomonas aeruginosa isolate PA758 isolated from patient with cystic fibrosis; how it was run: as §1
[48] = system: Pseudomonas aeruginosa; test: Antimicrobial activity against metallo-beta-lactamase-negative Pseudomonas aeruginosa isolate PA509
[49] = system: Pseudomonas aeruginosa; test: Antimicrobial activity against metallo-beta-lactamase-negative Pseudomonas aeruginosa isolate PA494
[50] = system: Pseudomonas aeruginosa; test: Antimicrobial activity against metallo-beta-lactamase-negative Pseudomonas aeruginosa isolate PA774 isolated from patient with cystic fibrosis; how it was run: as §1
[51] = system: Pseudomonas aeruginosa; test: Antimicrobial activity against Pseudomonas aeruginosa PA550 expressing VIM-1 beta-lactamase; how it was run: as §2
[52] = system: Pseudomonas aeruginosa; test: Antimicrobial activity against metallo-beta-lactamase-negative Pseudomonas aeruginosa isolate PA507; how it was run: as §1

Measured: MIC

C[C@@H](O)[C@H]1C(=O)N2C(C(=O)O)=C(SCCNC=N)C[C@H]12 [IMIPENEM ANHYDROUS]
≥ 16 µg/mL: [2] | [4] | [6] | [7] | [9] | [10] | [11] | [12] | [13] | [15] | [16] | [17] | [18] | [19] | [20] | [21] | [23] | [24] | [25] | [26] | [27] | [29] | [30] | [31] | [32] | [33] | [34] | [35] | [36] | [37] | [38] | [39] | [40] | [41] | [42] | [43] | [44] | [46] | [47] | [48] | [49] | [50] | [51]
8 µg/mL: [1] | [3] | [5] | [8] | [14] | [22] | [28] | [45]

CC(C)(O/N=C(\C(=O)N[C@@H]1C(=O)N2C(C(=O)[O-])=C(C[n+]3ccccc3)CS[C@H]12)c1csc(N)n1)C(=O)O [CEFTAZIDIME]
16 µg/mL: [1] | [35]
32 µg/mL: [52] | [19] | [25] | [28] | [48] | [49]
≥ 64 µg/mL: [4] | [5] | [6] | [7] | [8] | [9] | [10] | [12] | [13] | [14] | [17] | [18] | [20] | [21] | [23] | [24] | [26] | [29] | [30] | [31] | [32] | [37] | [38] | [41] | [50] | [51]
4 µg/mL: [3] | [11] | [15] | [22] | [27] | [33] | [34] | [39] | [40] | [42] | [43] | [45] | [46] | [47]
8 µg/mL: [2] | [16] | [36] | [44]
